Measured values: publication PMC2882023 (The Journal of neuroscience : the official journal of the …, 2010)
Structures can show the parent of a compound that is named as a salt. Where two headings read alike, the source gives them in different places.

How the values were obtained:
[1] = ref Wu et al. 2004; cited from earlier work
[2] = test system: pERK-positive cells in L6 spinal cord; experiment: spinal ERK activation; type: in vivo, Sprague-Dawley rats; details: 300 nmol, i.t., 10 min before 1% acetic acid intravesically; n = 4
Summary of the method: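 Separate experiment in urethane-anaesthetised bladder-cannulated female rats: ≥1 h post-cannulation, i.t. test compound (300 nmol) or 5% DMSO; 10 min later, 700 μl 1% acetic acid intravesically for 2 min (sham: vehicle, no acid, 12 min). Perfusion-fixed (4% paraformaldehyde/picric acid); 20 μm L6 cryosections. Anti-phospho-p44/42 (Thr202/Tyr204) staining with tyramide amplification and FITC. Four rats/group, three sections each, blind counting; one-way ANOVA/Tukey.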

other P2X receptors = experiment: calcium flux selectivity over other P2X receptors; type: cell-based; details: up to a concentration of 10 μM
Summary of the method: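 Off-target P2X subtypes were tested in Fluo-3-loaded CHOK1 cells (recombinant human P2X1, human P2X4, rat P2X5 or human P2X7) and 1321N1 astrocytoma cells (cloned human P2X2). Intracellular calcium flux was evoked by αβmeATP or ATP, at a level varied by subtype, with test compound present. pIC50 was derived with n = 3 per receptor.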

[3] = test system: micturition reflex contractions; type: in vivo, Sprague-Dawley rats; details: i.t.; for intercontraction interval (ICI): anaesthetized rats, mean ± SEM; for intercontraction interval (ICI), extent of prolongation over the dose range: across the doses tested
Summary of the method: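 Urethane-anaesthetised (1.2 g/kg i.p.) adult female rats, 200–280 g, with an intrathecal catheter tip at L1 placed ≥1 d earlier. Ureters and urethral orifice ligated. Bladder saline-infused at 100 μl/min to micturition threshold, then 3–5 μl/min. After ≥10 min stable baseline, vehicle (saline or 5% DMSO/saline), then escalating i.t. doses (10 μl + 10 μl saline flush, ≥8 min apart). ICI from intravesical pressure; n = 5–15; repeated-measures ANOVA/Bonferroni.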

hP2X2/3 = target: T1, hP2X2/3 (Homo sapiens, UniProt P56373+Q9UBL9); type: cell-based; details: αβmeATP or ATP-evoked calcium flux, 1321N1 cells, n = 15
T1 sequence (Q9UBL9 1-471): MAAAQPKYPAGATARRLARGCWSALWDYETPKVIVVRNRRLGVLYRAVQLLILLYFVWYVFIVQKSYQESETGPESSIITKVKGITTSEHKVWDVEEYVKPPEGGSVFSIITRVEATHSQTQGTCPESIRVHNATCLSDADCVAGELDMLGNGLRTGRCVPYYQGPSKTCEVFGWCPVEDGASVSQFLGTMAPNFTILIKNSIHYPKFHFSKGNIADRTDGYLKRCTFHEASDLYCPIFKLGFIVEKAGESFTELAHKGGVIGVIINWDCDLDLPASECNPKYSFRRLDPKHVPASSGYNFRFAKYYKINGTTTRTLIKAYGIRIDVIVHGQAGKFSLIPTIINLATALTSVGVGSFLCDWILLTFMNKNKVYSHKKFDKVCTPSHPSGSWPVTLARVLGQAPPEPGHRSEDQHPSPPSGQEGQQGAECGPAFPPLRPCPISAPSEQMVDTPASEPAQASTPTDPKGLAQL
T1 sequence (P56373 1-397): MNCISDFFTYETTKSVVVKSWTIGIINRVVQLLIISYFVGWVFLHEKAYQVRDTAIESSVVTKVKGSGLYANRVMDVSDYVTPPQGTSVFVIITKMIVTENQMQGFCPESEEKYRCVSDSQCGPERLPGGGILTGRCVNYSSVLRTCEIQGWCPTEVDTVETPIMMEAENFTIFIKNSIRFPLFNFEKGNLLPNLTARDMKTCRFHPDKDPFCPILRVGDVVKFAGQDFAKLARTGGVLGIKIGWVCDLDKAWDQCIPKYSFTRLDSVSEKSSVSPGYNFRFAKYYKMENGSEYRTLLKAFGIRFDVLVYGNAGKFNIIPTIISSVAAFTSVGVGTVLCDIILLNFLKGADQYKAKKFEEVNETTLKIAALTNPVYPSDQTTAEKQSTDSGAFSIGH
Summary of the method: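 Cytosolic calcium flux was read in Fluo-3-loaded 1321N1 astrocytoma cells transfected with cloned human P2X2/3 receptors. Flux was evoked by αβmeATP or ATP, at an agonist level set per receptor subtype, with test compound present. Inhibition was expressed as pIC50 ± SEM from 15 determinations.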

more than 100 kinases = experiment: Ambit kinase screen; type: binding; details: 10 μM
[4] = test system: 75 receptors, channels, enzymes, and transporters; experiment: Cerep screen of 75 receptors, channels, enzymes and transporters; type: binding; details: 10 μM, 75 targets
P2X2/3 = details: ref Gever et al., 2006; Carter et al., 2009; cited from earlier work
P2X3 = details: ref Gever et al., 2006; Carter et al., 2009; cited from earlier work
P2X1 = details: ref Gever et al., 2006; Carter et al., 2009; cited from earlier work

Row | Structure (SMILES) | pIC50 at P2X2/3 (P2X2/3) | intercontraction interval (ICI) ([3]; 10 nmol) [min] | intercontraction interval (ICI), extent of prolongation over the dose range [3] | pIC50 at P2X3 (P2X3) | intercontraction interval (ICI) ([3]; 1 nmol) [min] | also measured
1 | O=C(O)c1cc(C(=O)O)c(C(=O)N(Cc2cccc(Oc3ccccc3)c2)[C@H]2CCCc3ccccc32)cc1C(=O)O [A-317491] |  |  |  |  |  | CNS permeability [1]: negligible CNS permeability
2 | C#Cc1cc(Oc2cnc(N)nc2N)c(C(C)C)cc1OC [AF-792] |  |  |  |  |  | number of pERK-positive cells in L6 spinal cord segment [2]: 43.0 ± 9.6 cells/ section; inhibition at other P2X receptors (other P2X receptors): no inhibition; intercontraction interval (ICI) ([3]; 100 nmol): 8.00 ± 1.67 min; intercontraction interval (ICI) ([3]; 300 nmol): 9.33 ± 2.50 min; pIC50 ± SEM (hP2X2/3): 7.94 ± 0.08; inhibition of radioligand binding or function (more than 100 kinases): little or no inhibition; inhibition of radioligand binding or function [4]: little or no inhibition
3 | Cc1nc(N=Nc2ccc(S(=O)(=O)O)cc2S(=O)(=O)O)c(COP(=O)(O)O)c(C=O)c1O [PPADs, pyridoxal-phosphate-6-azophenyl-2′,4′,-disulphonic acid] | 6 | 3.50 ± 1.15 | more than 2 min | 6 |  | 
4 | Nc1ncnc2c1ncn2[C@@H]1O[C@H](COP(=O)(O)OP(=O)(O)OP(=O)(O)O)[C@H]2OC3(O[C@H]21)C([N+](=O)[O-])=CC(=[N+]([O-])[O-])C=C3[N+](=O)[O-] (some centres unmarked) [TNP-ATP, 2′,3′-O-(2,4,6-trinitrophenyl) adenosine 5′-triphosphate monolithium trisodium salt] | 8.4 | 4.28 ± 1.21 |  | 9 | 4.64 ± 1.30 | pIC50 at P2X1 (P2X1): 8.22
5 | Nc1ncnc2c1ncn2[C@@H]1O[C@H](COP(=O)(O)CP(=O)(O)OP(=O)(O)O)[C@@H](O)[C@H]1O [αβmeATP, α,β-methylene-ATP] |  |  | up to 10 min |  | 8.45 ± 2.48 | lowest significant dose for prolonging the ICI [3]: 1 nmol
